pIC50: −log10 of the molar value.
Assays:
[1] = tested on: 143B; experiment: Cytotoxicity against human thymidine kinase deficient 143B cells after 72 hrs by SRB assay; type: functional, cell-based
Outline: (§1)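 SRB protein-stain assay. Cells were seeded at about 10,000 per well and grown 24 h to a partial monolayer. They were then exposed for 72 h at 37 °C (5% CO2, 90% RH) to six concentrations: 0.1, 0.2, 1, 2, 10 and 20 µM. Final DMSO was ≤0.1%. Cells were TCA-fixed and stained with 0.4% SRB, and OD was read at 490 nm. Survival was expressed versus untreated cells. Cytarabine served as internal standard, with three experiments.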

[2] = tested on: KB; experiment: Cytotoxicity against human KB cells after 72 hrs by SRB assay; type: functional, cell-based; outline: as §1
[3] = tested on: 143B; experiment: Cytotoxicity against human 143B cells after 72 hrs by SRB assay; type: functional, cell-based; outline: as §1
[4] = Cytotoxicity against HDF cells after 72 hrs by SRB assay; type: cell-based; details: Homo sapiens
[5] = tested on: MCF7; experiment: Cytotoxicity against human MCF7cells after 72 hrs by SRB assay; type: functional, cell-based; details: MCF7, 72 h
[6] = tested on: HepG2; experiment: Cytotoxicity against human HepG2 cells after 72 hrs by SRB assay; type: functional, cell-based; details: HepG2, 72 h
[7] = tested on: HeLa; experiment: Cytotoxicity against human HeLa cells after 72 hrs by SRB assay; type: functional, cell-based; outline: as §1
[8] = tested on: MCF7; experiment: Selectivity index, ratio of IC50 for HDF cells to IC50 for human MCF7 cells; type: functional
Outline: (§2)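 SI is calculated as the IC50 in normal human dermal fibroblasts (HDF) divided by the IC50 in the respective cancer line. Both values come from 72 h SRB assays. SD is from three independent experiments.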

[9] = Selectivity index, ratio of IC50 for HDF cells to IC50 for human KB cells; type: functional; outline: as §2
[10] = tested on: HepG2; experiment: Selectivity index, ratio of IC50 for HDF cells to IC50 for human HepG2 cells; type: functional; outline: as §2
[11] = tested on: 143B; experiment: Selectivity index, ratio of IC50 for HDF cells to IC50 for human 143B cells; type: functional; outline: as §2
[12] = tested on: HeLa; experiment: Selectivity index, ratio of IC50 for HDF cells to IC50 for human HeLa cells; type: functional; outline: as §2
[13] = tested on: HeLa; experiment: Cytotoxicity against human HeLa cells after 72 hrs in presence of human recombinant cytochrome P450 isoform mixture by SRB assay; type: functional, cell-based
[14] = tested on: MCF7; experiment: Potency index, ratio of IC50 for 5-fluoro-2'-deoxyuridine to IC50 for test compound for cytotoxicity against human MCF7cells after 72 hrs by SRB assay; type: functional

| SMILES | pIC50 [1] | pIC50 [2] | pIC50 [3] | pIC50 [4] | pIC50 [5] | pIC50 [6] | pIC50 [7] | Ratio IC50 [8] | Ratio IC50 [9] | Ratio IC50 [10] | Ratio IC50 [11] | Ratio IC50 [12] | pIC50 [13] | Ratio IC50 [14] |
| --- | --- | --- | --- | --- | --- | --- | --- | --- | --- | --- | --- | --- | --- | --- |
| CCNP(=O)(OC[C@H]1O[C@@H](n2cc(F)c(=O)[nH]c2=O)C[C@@H]1O)Oc1ccc(Cl)cc1 (stereo partly drawn) | 4.80 | 5.09 | 5.62 | 4.79 | 4.71 | 5.27 | 5.09 | – | – | – | – | – | – | – |
| C=CCNP(=O)(OC[C@H]1O[C@@H](n2cc(F)c(=O)[nH]c2=O)C[C@@H]1OC(=O)OC(C)(C)C)Oc1ccc(Cl)cc1 (stereo partly drawn) | – | 4.78 | – | 4.57 | 4.89 | 4.77 | 4.72 | – | – | – | – | – | – | – |
| COC(=O)[C@H](C)NP(=O)(OC[C@H]1O[C@@H](n2cc(F)c(=O)[nH]c2=O)C[C@@H]1OC(=O)OC(C)(C)C)Oc1ccc(Cl)cc1 (stereo partly drawn) | 5.51 | 5.81 | 5.82 | 5.21 | 5.59 | 5.46 | 5.78 | 2.39 | 4.03 | 1.66 | 4.11 | 3.76 | – | – |
| CC(C)(C)OC(=O)O[C@H]1C[C@H](n2cc(F)c(=O)[nH]c2=O)O[C@@H]1COP(=O)(NCC(F)(F)F)Oc1ccc(Cl)cc1 (stereo partly drawn) | 5.70 | 4.84 | 6.55 | 4.43 | 5.39 | 4.73 | 4.84 | – | – | – | – | – | – | – |
| CC(C)(C)OC(=O)O[C@H]1C[C@H](n2cc(F)c(=O)[nH]c2=O)O[C@@H]1COP(=O)(NCCCN=[N+]=[N-])Oc1ccc(Cl)cc1 (stereo partly drawn) | – | 4.26 | – | 4.24 | 4.23 | 4.33 | 4.28 | – | – | – | – | – | 4.62 | – |
| CC(C)(C)OC(=O)O[C@H]1C[C@H](n2cc(F)c(=O)[nH]c2=O)O[C@@H]1CO | 4.33 | 4.12 | 4.74 | < 4.00 | 4.19 | 4.09 | 4.20 | – | – | – | – | – | – | – |
| COC(=O)[C@H](C)NP(=O)(OC[C@H]1O[C@@H](n2cc(F)c(=O)[nH]c2=O)C[C@@H]1O)Oc1ccc(Cl)cc1 (stereo partly drawn) | 5.06 | 5.37 | 5.39 | 4.73 | 5.34 | 5.18 | 5.39 | 4.06 | 4.37 | 2.77 | 4.58 | 4.49 | – | – |
| CC(C)(C)OC(=O)O[C@H]1C[C@H](n2cc(F)c(=O)[nH]c2=O)O[C@@H]1COP(=O)(NCCCCN=[N+]=[N-])Oc1ccc(Cl)cc1 (stereo partly drawn) | – | 4.45 | – | 4.32 | 4.45 | 4.23 | 4.44 | – | – | – | – | – | 4.75 | – |
| COC(=O)[C@H](C)NP(=O)(OC[C@H]1O[C@@H](n2cc(F)c(=O)[nH]c2=O)C[C@@H]1O)Oc1ccccc1 (stereo partly drawn) | – | 4.74 | – | 4.37 | 4.54 | 4.59 | 4.63 | – | – | – | – | – | – | – |
| C=CCNP(=O)(OC[C@H]1O[C@@H](n2cc(F)c(=O)[nH]c2=O)C[C@@H]1O)Oc1ccc(Cl)cc1 (stereo partly drawn) | – | 4.41 | – | 4.04 | 4.02 | 4.01 | 4.05 | – | – | – | – | – | – | – |
| CCCNP(=O)(OC[C@H]1O[C@@H](n2cc(F)c(=O)[nH]c2=O)C[C@@H]1OC(=O)OC(C)(C)C)Oc1ccc(Cl)cc1 (stereo partly drawn) | – | 4.57 | – | 4.21 | 4.68 | 4.59 | 4.31 | – | – | – | – | – | 4.34 | – |
| Oc1ccc(Cl)cc1 [PARACHLOROPHENOL] | – | 2.84 | – | 2.73 | 2.73 | 2.77 | 2.78 | – | – | – | – | – | – | – |
| CCCCNP(=O)(OC[C@H]1O[C@@H](n2cc(F)c(=O)[nH]c2=O)C[C@@H]1O)Oc1ccc(Cl)cc1 (stereo partly drawn) | – | < 4.00 | – | < 4.00 | < 4.00 | < 4.00 | < 4.00 | – | – | – | – | – | < 4.00 | – |
| CCNP(=O)(OC[C@H]1O[C@@H](n2cc(F)c(=O)[nH]c2=O)C[C@@H]1OC(=O)OC(C)(C)C)Oc1ccc(Cl)cc1 (stereo partly drawn) | 5.04 | 5.47 | 5.36 | 5.22 | 5.85 | 5.37 | 5.58 | 4.24 | 1.79 | 1.41 | 1.37 | 2.26 | – | 9 |
| CNP(=O)(OC[C@H]1O[C@@H](n2cc(F)c(=O)[nH]c2=O)C[C@@H]1O)Oc1ccc(Cl)cc1 (stereo partly drawn) | 4.90 | 5.35 | 5.67 | 4.93 | 5.35 | 5.03 | 5.24 | 2.66 | 2.66 | 1.27 | 5.58 | 2.05 | – | – |
| COC(=O)[C@H](C)NP(=O)(OC[C@H]1O[C@@H](n2cc(F)c(=O)[nH]c2=O)C[C@@H]1OC(=O)OC(C)(C)C)Oc1ccccc1 (stereo partly drawn) | – | 5.08 | – | 4.76 | 5.20 | 5.03 | 5.08 | – | – | – | – | – | – | – |
| CNP(=O)(OC[C@H]1O[C@@H](n2cc(F)c(=O)[nH]c2=O)C[C@@H]1OC(=O)OC(C)(C)C)Oc1ccc(Cl)cc1 (stereo partly drawn) | 4.88 | 5.14 | 5.17 | 4.91 | 5.09 | 5.18 | 5.14 | – | – | – | – | – | – | – |
| C#CCNP(=O)(OC[C@H]1O[C@@H](n2cc(F)c(=O)[nH]c2=O)C[C@@H]1OC(=O)OC(C)(C)C)Oc1ccc(Cl)cc1 (stereo partly drawn) | 5.44 | 5.36 | 5.52 | 5.14 | 5.33 | 5.44 | 5.36 | 1.53 | 1.65 | 1.97 | 2.39 | 1.65 | – | – |
| CCCNP(=O)(OC[C@H]1O[C@@H](n2cc(F)c(=O)[nH]c2=O)C[C@@H]1O)Oc1ccc(Cl)cc1 (stereo partly drawn) | – | 4.30 | – | 4.21 | 4.57 | 4.38 | 4.30 | – | – | – | – | – | 4.34 | – |
| O=c1[nH]c(=O)n([C@H]2C[C@H](O)[C@@H](CO)O2)cc1F [FLOXURIDINE] | 4.85 | – | 5.22 | 4.88 | – | 5.05 | – | 1.07 | 1.5 | 1.47 | 2.17 | 2.01 | – | – |
| O=c1[nH]cc(F)c(=O)[nH]1 [FLUOROURACIL] | 4.79 | – | 4.89 | 5.15 | – | 5.18 | – | 1.08 | 1.45 | 1.06 | 0.54 | 1.13 | – | – |
| O=c1[nH]c(=O)n([C@H]2C[C@H](O)[C@@H](COP(=O)(NCC(F)(F)F)Oc3ccc(Cl)cc3)O2)cc1F (stereo partly drawn) | 5.60 | 5.71 | 5.74 | 5.38 | 5.74 | 5.46 | 5.51 | 2.3 | 2.17 | 1.2 | 2.33 | 1.36 | – | – |
| [N-]=[N+]=NCCCCNP(=O)(OC[C@H]1O[C@@H](n2cc(F)c(=O)[nH]c2=O)C[C@@H]1O)Oc1ccc(Cl)cc1 (stereo partly drawn) | – | 4.15 | – | < 4.00 | 4.17 | < 4.00 | 4.14 | – | – | – | – | – | 4.69 | – |
| Nc1ccn([C@@H]2O[C@H](CO)[C@@H](O)[C@@H]2O)c(=O)n1 [CYTARABINE] | 4.77 | – | 5.69 | 5.30 | – | 5.54 | – | 1.31 | 1.23 | 1.75 | 2.42 | 1.41 | – | – |
| CCCCNP(=O)(OC[C@H]1O[C@@H](n2cc(F)c(=O)[nH]c2=O)C[C@@H]1OC(=O)OC(C)(C)C)Oc1ccc(Cl)cc1 (stereo partly drawn) | – | 4.18 | – | 4.06 | 4.10 | 4.19 | 4.12 | – | – | – | – | – | 4.15 | – |
| C#CCNP(=O)(OC[C@H]1O[C@@H](n2cc(F)c(=O)[nH]c2=O)C[C@@H]1O)Oc1ccc(Cl)cc1 (stereo partly drawn) | 5.41 | 4.60 | 5.44 | 4.51 | 4.92 | 4.61 | 4.98 | – | – | – | – | – | – | – |
| [N-]=[N+]=NCCCNP(=O)(OC[C@H]1O[C@@H](n2cc(F)c(=O)[nH]c2=O)C[C@@H]1O)Oc1ccc(Cl)cc1 (stereo partly drawn) | – | 4.65 | – | 4.39 | 4.57 | 4.65 | 4.65 | – | – | – | – | – | 4.87 | – |
